Assay results as given in PMC2951064 (Journal of Medicinal Chemistry, 2010).

Experiments:
wtBcr-Abl-Ba/F3 = experiment: Antiproliferative activity on wtBcr-Abl-Ba/F3; format: cell-based, murine; conditions: for cellular Bcr-Abl inhibitory activity (in words): wild-type Bcr-Abl
T315I Bcr-Abl [1] = experiment: Antiproliferative activity on T315I Bcr-Abl mutant Ba/F3 cells; format: cell-based, murine; conditions: for EC50: Mus musculus, BaF3, read-out: cellular EC50 T315I
Procedure, shortened: (§1)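 IL-3-dependent murine Ba/F3 cells were transfected with a pEYK vector carrying p210 Bcr-Abl with the point mutation. Cells were grown in RPMI 1640 with 10% FBS, 1% L-glutamine and 25 μg/mL zeocin at 37 °C under 5% CO2. Test compound was applied for 48 h, and proliferation was read by CellTiter-Glo luminescence.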

[2] = system: panel of 80 diverse kinases; conditions: cited from earlier work
[3] = system: 40 other tyrosine kinases; conditions: cited from earlier work
Y253H Bcr-Abl = conditions: background statement, ref not given; cited from earlier work
E255V Bcr-Abl = conditions: background statement, ref not given; cited from earlier work
parental Ba/F3 = experiment: Cytotoxicity on parental Ba/F3 cells; format: cell-based, murine; conditions: Mus musculus, BaF3, read-out: cellular EC50 Wt-Ba/F3
Procedure, shortened: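 Untransfected IL-3-dependent Ba/F3 cells were grown in RPMI 1640 with 10% FBS, 1% L-glutamine and 10% WEHI-conditioned medium as the IL-3 source, at 37 °C under 5% CO2. Cells were exposed to test compound for 48 h, and viability was measured by CellTiter-Glo luminescence.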

E505K Bcr-Abl = experiment: Antiproliferative activity on E505K Bcr-Abl mutant Ba/F3 cells; format: cell-based, murine; conditions: Mus musculus, BaF3, read-out: cellular EC50 E505K
Procedure, shortened: as §1

T315I Bcr-Abl [4] = conditions: cited from earlier work

SMILES | cellular Bcr-Abl inhibitory activity (in words) (wtBcr-Abl-Ba/F3) | also measured
FC(F)(F)Oc1ccc(Oc2cc(NCCN3CCOCC3)ncn2)cc1 [8d] | complete loss of cellular activity | 
FC(F)(F)c1ccc(Nc2cc(-c3ccncc3)ncn2)cc1 [9j] | retained some activity | 
NC(=O)c1ccccc1-c1cc(Nc2ccc(OC(F)(F)F)cc2)ncn1 [5b] | inactive | 
Cc1cn(-c2cc(NC(=O)c3ccc(C)c(Nc4nccc(-c5cccnc5)n4)c3)cc(C(F)(F)F)c2)cn1 [nilotinib, reference compound] |  | EC50 (wtBcr-Abl-Ba/F3; Mus musculus, read-out: wt Bcr-Abl-Ba/F3 EC50): 0.04 µM
FC(F)(F)Oc1ccc(-c2cc(NCCN3CCOCC3)ncn2)cc1 [8e] | complete loss of cellular activity | 
NC(=O)c1cccc(-c2cc(Nc3ccc(OC(F)(F)F)cc3)ncn2)c1 [compound 1] | active | activity on T315I gatekeeper mutant (in words) (T315I Bcr-Abl [1]): inactive; inhibition of biochemical activity of a panel of 80 diverse kinases (in words) [2]: did not inhibit; inhibition of 40 other tyrosine kinases in cellular assays (in words) [3]: did not inhibit; activity on Y253H mutant (in words) (Y253H Bcr-Abl): active; activity on E255V mutant (in words) (E255V Bcr-Abl): active
COc1ccc(Nc2cc(NCCN3CCOCC3)ncn2)cc1 [8b] | complete loss of activity | 
CN(c1ccc(OC(F)(F)F)cc1)c1cc(NCCN2CCOCC2)ncn1 [8a] | complete loss of cellular activity | 
FC(F)(F)Oc1ccc(Nc2ccnc(NCCN3CCOCC3)n2)cc1 [9d] | inactive | 
CN(c1ccc(OC(F)(F)F)cc1)c1cc(-c2ccncc2)ncn1 [9g] | complete loss of cellular activity | 
CS(=O)(=O)Nc1ccc(-c2cc(Nc3ccc(OC(F)(F)F)cc3)ncn2)cc1 [5h] |  | EC50 (T315I Bcr-Abl [1]): > 10 µM; EC50 (parental Ba/F3): > 10 µM; EC50 (E505K Bcr-Abl): > 10 µM
FC(F)(F)Oc1ccc(CNc2cc(NCCN3CCOCC3)ncn2)cc1 [8g] | completely inactive | 
FC(F)(F)Oc1ccc(Nc2cncc(NCCN3CCOCC3)n2)cc1 [9e] | inactive | 
O=C(NCCO)c1cccc(-c2cc(Nc3ccc(OC(F)(F)F)cc3)ncn2)c1 [compound 2, N-(2-Hydroxyethyl)-3-(6-(4-(trifluoromethoxy)phenylamino)pyrimidin-4-yl)benzamide] |  | synergy with nilotinib on proliferation of T315I Bcr-Abl (in words) (T315I Bcr-Abl [4]): capable of synergizing
FC(F)(F)Oc1ccc(Nc2ccc(NCCN3CCOCC3)nn2)cc1 [9f] | inactive | 
CN1CCN(C(=O)c2cc3c(Nc4ccc(OC(F)(F)F)cc4)ncnc3s2)CC1 [14d] |  | EC50 (T315I Bcr-Abl [1]): > 10 µM; EC50 (parental Ba/F3): > 10 µM; fold more potent than 14c (wtBcr-Abl-Ba/F3; cellular Bcr-Abl EC50, versus compound lacking N-methylation (14c)): approximately 10 fold; EC50 (E505K Bcr-Abl): > 10 µM
FC(F)(F)Oc1ccc(Nc2ncnc(NCCN3CCOCC3)n2)cc1 [9l, N2-(2-morpholinoethyl)-N4-(4-(trifluoromethoxy)phenyl)-1,3,5-triazine-2,4-diamine] | inactive | 
Fc1ccc(Nc2cc(-c3ccncc3)ncn2)cc1 [9h] | complete loss in activity | 
